Published values gathered from unrelated publications.
Each line is one published result; the experiments were not run side by side.
Target: 5-hydroxytryptamine receptor 2A (HTR2A, Homo sapiens, UniProt P28223)
Concentration: 10 µM

Compound	effect on	method	quantity	result
CCc1ccccc1C(=O)Nc1n[nH]c2c(C)c(F)c(C3C(C#N)=C(C)N(C)C(C)=C3C#N)cc12	ligand displacement	–	inhibition	14.8%
COCc1c(-c2cc3cc(C)cc(OC)c3s2)c2c(N)ncnn2c1CN1CCNC(=O)C1	ligand displacement	radioligand	inhibition	23%
COCCN(CCOC)C(=O)[C@@]12C[C@@H]1[C@@H](n1cnc3c(N)nc(Cl)nc31)[C@H](O)[C@@H]2O	ligand displacement	radioligand	inhibition	3%
Nc1c(C(=O)NCc2ccc(C(=O)NCCCC3CCCCC3)cc2)cnn1-c1ccccc1	ligand displacement	–	inhibition	23.7%
CSC[C@@]12C[C@@H]1[C@@H](n1cnc3c(NC(C4CC4)C4CC4)nc(I)nc31)[C@H](O)[C@@H]2O	ligand displacement	radioligand	inhibition	24%
COc1cc2c3c(c1OC)-c1cc4c(cc1CC3N(C)CC2)OCO4 (racemic)	ligand displacement	radioligand	inhibition	89.3%
Nc1ncc(-c2nc(N3CCOCC3)nc(N3CCOCC3)n2)c(C(F)F)n1	cell-free assay	radioligand	remaining signal	98.1%
COCCN(CCOC)C(=O)[C@@]12C[C@@H]1[C@@H](n1cnc3c(NC(C4CC4)C4CC4)nc(Cl)nc31)[C@H](O)[C@@H]2O	ligand displacement	radioligand	inhibition	0%
Clc1ccc2c(C3CCN(CCc4c[nH]c5ccccc45)CC3)c[nH]c2c1	ligand displacement	radioligand	inhibition	99%
CCN(CC)CCCC[C@H](NC(=O)[C@H](CC(C)C)NC(=O)[C@H](C)NC(=O)[C@H](Cc1ccccc1)NC(=O)c1ccc(C(C)(C)C)cc1)C(=O)N[C@@H](CO)C(=O)OC	ligand displacement	radioligand	inhibition	39%
